The source made the active and inactive calls. The calls are words filed in the database; no cut-off is given here.
Experiments:
[1] = molecular target: Protein smoothened (Mus musculus) (UniProt P56726); experiment: Antagonist activity at Smo in mouse ASZ001 cells assessed as inhibition of Hh signaling pathway by measuring suppression of Gli1 mRNA expression at 10 uM after 48 hrs by qRT-PCR method; assay type: cell-based
How it was run: (§1)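 ASZ001 BCC cells (154CF medium, 2% chelated FBS, 0.05 mM CaCl2), treated 48 h with compound or DMSO. Transcripts quantified by qRT-PCR relative to a calibrator, normalized to β2-microglobulin and HPRT.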

[2] = molecular target: Protein smoothened (Mus musculus) (UniProt P56726); experiment: Antagonist activity at Smo in Ptch1+/- mouse medulloblastoma cells assessed as inhibition of Hh signaling pathway by measuring suppression of CycD2 mRNA expression at 10 uM after 24 hrs by qRT-PCR method
How it was run: (§2)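 Freshly isolated Ptch1± mouse MB cells in short-term culture, treated 24 h with compound (10 μM) or DMSO. mRNA measured by qRT-PCR against a calibrator (arbitrary units) and normalized to β2-microglobulin and HPRT. Mean ± SD of three independent experiments.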

[3] = organism: Mus musculus; experiment: (§3) Inhibition of Bodipy-cyclopamine binding to mouse FLAG-tagged Smo D477G mutant expressed in HEK293 cells after 3 hrs by Hoechst staining based fluorescence assay; assay type: cell-based
How it was run: (§4)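 Cells transiently transfected with mouse Flag-tagged Smo WT or D477G were washed in PBS/0.5% FBS, fixed 10 min in 4% paraformaldehyde and permeabilized with 0.2% Triton X-100. They were then incubated 3 h at 37 °C with Bodipy-cyclopamine 5 nM plus compound, with Hoechst nuclear stain. Green signal was scored in 3–4 fields per coverslip (20×) as % of binding with BC alone.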

[4] = as §3; assay type: cell-based; how it was run: as §4
[5] = molecular target: Protein smoothened (Mus musculus) (UniProt P56726); experiment: Antagonist activity at Smo in […]-stimulated mouse granule cell progenitors assessed as inhibition of Hh signaling pathway-dependent cell proliferation by measuring suppression of N-Myc mRNA expression at 5 uM after 24 hrs by qRT-PCR method
[6] = molecular target: Protein smoothened (Mus musculus) (UniProt P56726); experiment: Antagonist activity at Smo in Ptch1-/- mouse MEF assessed as inhibition of Hh signaling pathway by measuring suppression of Gli1 mRNA expression at 5 uM after 48 hrs by qRT-PCR method
[7] = molecular target: Protein smoothened (Mus musculus) (UniProt P56726); experiment: Antagonist activity at Smo in […]-stimulated mouse granule cell progenitors assessed as inhibition of Hh signaling pathway-dependent cell proliferation by measuring suppression of Ptch1 mRNA expression at 5 uM after 24 hrs by qRT-PCR method
[8] = molecular target: Protein smoothened (Mus musculus) (UniProt P56726); experiment: Antagonist activity at Smo in […]-stimulated mouse granule cell progenitors assessed as inhibition of Hh signaling pathway-dependent cell proliferation by measuring suppression of NMyc protein expression at 5 uM after 24 hrs by Western blot method
[9] = molecular target: Protein smoothened (Mus musculus) (UniProt P56726); experiment: Antagonist activity at Smo in […]-stimulated mouse granule cell progenitors assessed as inhibition of Hh signaling pathway-dependent cell proliferation by measuring suppression of CycD2 mRNA expression at 5 uM after 24 hrs by qRT-PCR method
[10] = molecular target: Protein smoothened (Mus musculus) (UniProt P56726); experiment: Antagonist activity at Smo in Ptch1-/- mouse MEF assessed as inhibition of Hh signaling pathway by measuring suppression of Ptch1 mRNA expression at 5 uM after 48 hrs by qRT-PCR method
[11] = molecular target: Protein smoothened (Mus musculus) (UniProt P56726); experiment: Antagonist activity at Smo in mouse ASZ001 cells assessed as inhibition of Hh signaling pathway by measuring suppression of Gli2 mRNA expression at 10 uM after 48 hrs by qRT-PCR method; assay type: cell-based; how it was run: as §1
[12] = molecular target: Protein smoothened (Mus musculus) (UniProt P56726); experiment: Antagonist activity at Smo in mouse ASZ001 cells assessed as inhibition of Hh signaling pathway by measuring suppression of CycD2 mRNA expression at 10 uM after 48 hrs by qRT-PCR method; assay type: cell-based; how it was run: as §1
[13] = molecular target: Protein smoothened (Mus musculus) (UniProt P56726); experiment: Antagonist activity at Smo in Ptch1+/- mouse medulloblastoma cells assessed as inhibition of Hh signaling pathway by measuring suppression of Gli1 mRNA expression at 10 uM after 24 hrs by qRT-PCR method; how it was run: as §2
[14] = molecular target: Protein smoothened (Mus musculus) (UniProt P56726); experiment: Antagonist activity at Smo in […]-stimulated mouse granule cell progenitors assessed as inhibition of Hh signaling pathway-dependent cell proliferation by measuring suppression of Gli1 protein expression at 5 uM after 24 hrs by Western blot method
[15] = molecular target: Protein smoothened (Mus musculus) (UniProt P56726); experiment: Antagonist activity at Smo in […]-stimulated mouse granule cell progenitors assessed as inhibition of Hh signaling pathway-dependent cell proliferation by measuring suppression of CycD1 mRNA expression at 5 uM after 24 hrs by qRT-PCR method
[16] = molecular target: Protein smoothened (Mus musculus) (UniProt P56726); experiment: Antagonist activity at Smo in […]-stimulated mouse granule cell progenitors assessed as inhibition of Hh signaling pathway-dependent cell proliferation by measuring suppression of Gli2 mRNA expression at 5 uM after 24 hrs by qRT-PCR method
[17] = molecular target: Protein smoothened (Mus musculus) (UniProt P56726); experiment: Antagonist activity at Smo in mouse ASZ001 cells assessed as inhibition of Hh signaling pathway by measuring suppression of BMP2 mRNA expression at 10 uM after 48 hrs by qRT-PCR method; assay type: cell-based; how it was run: as §1
[18] = molecular target: Protein smoothened (Mus musculus) (UniProt P56726); experiment: Antagonist activity at Smo in Ptch1+/- mouse medulloblastoma cells assessed as inhibition of Hh signaling pathway by measuring suppression of Ptch1 mRNA expression at 10 uM after 24 hrs by qRT-PCR method; how it was run: as §2
[19] = molecular target: Protein smoothened (Mus musculus, UniProt P56726); experiment: Inhibition of Bodipy-cyclopamine binding to mouse FLAG-tagged Smo expressed in HEK293 cells after 3 hrs by Hoechst staining based fluorescence assay; assay type: cell-based; how it was run: as §4
[20] = molecular target: Protein smoothened (Mus musculus) (UniProt P56726); experiment: Antagonist activity at Smo in […]-stimulated mouse granule cell progenitors assessed as inhibition of Hh signaling pathway-dependent cell proliferation by measuring suppression of Gli1 mRNA expression at 5 uM after 24 hrs by qRT-PCR method
[21] = molecular target: Protein smoothened (Mus musculus) (UniProt P56726); experiment: Antagonist activity at Smo in Ptch1-/- mouse MEF assessed as inhibition of Hh signaling pathway by measuring suppression of CycD2 mRNA expression at 5 uM after 48 hrs by qRT-PCR method
[22] = molecular target: Protein smoothened (Mus musculus) (UniProt P56726); experiment: Antagonist activity at Smo in Ptch1+/- mouse medulloblastoma cells assessed as inhibition of Hh pathway dependent cell growth up to 72 hrs by trypan blue assay
How it was run: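 Primary MB cells freshly isolated from Ptch1± mouse tumours, used in short-term culture to keep Hh sensitivity; compound 10 μM or DMSO control; viable cells counted by trypan blue after 24, 48 and 72 h. Mean ± SD of three independent experiments.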

[23] = molecular target: Protein smoothened (Mus musculus) (UniProt P56726); experiment: Antagonist activity at Smo in Ptch1-/- mouse MEF assessed as inhibition of Hh signaling pathway by measuring suppression of Gli2 mRNA expression at 5 uM after 48 hrs by qRT-PCR method
[24] = molecular target: Protein smoothened (Mus musculus) (UniProt P56726); experiment: Antagonist activity at Smo in Ptch1-/- mouse MEF assessed as inhibition of Hh signaling pathway by measuring suppression of CycD1 mRNA expression at 5 uM after 48 hrs by qRT-PCR method
[25] = molecular target: Protein smoothened (Mus musculus) (UniProt P56726); experiment: Antagonist activity at Smo in mouse ASZ001 cells assessed as inhibition of Hh pathway dependent cell growth up to 72 hrs by trypan blue assay; assay type: cell-based
How it was run: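 ASZ001 BCC cells grown in 154CF medium with 2% Chelex-chelated FBS and 0.05 mM CaCl2, treated with compound or DMSO control; viable cells counted by trypan blue after 24, 48 and 72 h.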

[26] = molecular target: Protein smoothened (Mus musculus) (UniProt P56726); experiment: Antagonist activity at Smo in Ptch1-/- mouse MEF assessed as inhibition of Hh signaling pathway by measuring suppression of Igf2 mRNA expression at 5 uM after 48 hrs by qRT-PCR method
[27] = molecular target: Protein smoothened (Mus musculus) (UniProt P56726); experiment: Antagonist activity at Smo in Ptch1+/- mouse medulloblastoma cells assessed as inhibition of Hh signaling pathway by measuring suppression of CycD1 mRNA expression at 10 uM after 24 hrs by qRT-PCR method; how it was run: as §2
[28] = molecular target: Protein smoothened (Mus musculus) (UniProt P56726); experiment: Antagonist activity at Smo in mouse ASZ001 cells assessed as inhibition of Hh signaling pathway by measuring suppression of Ptch1 mRNA expression at 10 uM after 48 hrs by qRT-PCR method; assay type: cell-based; how it was run: as §1
[29] = molecular target: Protein smoothened (Mus musculus) (UniProt P56726); experiment: Antagonist activity at Smo in Ptch1+/- mouse medulloblastoma cells assessed as inhibition of Hh signaling pathway by measuring suppression of Gli2 mRNA expression at 10 uM after 24 hrs by qRT-PCR method; how it was run: as §2
[30] = molecular target: Protein smoothened (Mus musculus) (UniProt P56726); experiment: Antagonist activity at Smo in mouse ASZ001 cells assessed as inhibition of Hh signaling pathway by measuring suppression of CycD1 mRNA expression at 10 uM after 48 hrs by qRT-PCR method; assay type: cell-based; how it was run: as §1
[31] = molecular target: Protein smoothened (Mus musculus) (UniProt P56726); experiment: Antagonist activity at Smo in […]-stimulated mouse granule cell progenitors assessed as inhibition of Hh signaling pathway-dependent cell proliferation by measuring suppression of CycD1 protein expression at 5 uM after 24 hrs by Western blot method
[32] = molecular target: Protein smoothened (Mus musculus) (UniProt P56726); experiment: Antagonist activity at Smo in Ptch1-/- mouse MEF assessed as inhibition of Hh signaling pathway by measuring suppression of HIP1 mRNA expression at 5 uM after 48 hrs by qRT-PCR method

Sequence of Protein smoothened (Mus musculus) (P56726 whole entry): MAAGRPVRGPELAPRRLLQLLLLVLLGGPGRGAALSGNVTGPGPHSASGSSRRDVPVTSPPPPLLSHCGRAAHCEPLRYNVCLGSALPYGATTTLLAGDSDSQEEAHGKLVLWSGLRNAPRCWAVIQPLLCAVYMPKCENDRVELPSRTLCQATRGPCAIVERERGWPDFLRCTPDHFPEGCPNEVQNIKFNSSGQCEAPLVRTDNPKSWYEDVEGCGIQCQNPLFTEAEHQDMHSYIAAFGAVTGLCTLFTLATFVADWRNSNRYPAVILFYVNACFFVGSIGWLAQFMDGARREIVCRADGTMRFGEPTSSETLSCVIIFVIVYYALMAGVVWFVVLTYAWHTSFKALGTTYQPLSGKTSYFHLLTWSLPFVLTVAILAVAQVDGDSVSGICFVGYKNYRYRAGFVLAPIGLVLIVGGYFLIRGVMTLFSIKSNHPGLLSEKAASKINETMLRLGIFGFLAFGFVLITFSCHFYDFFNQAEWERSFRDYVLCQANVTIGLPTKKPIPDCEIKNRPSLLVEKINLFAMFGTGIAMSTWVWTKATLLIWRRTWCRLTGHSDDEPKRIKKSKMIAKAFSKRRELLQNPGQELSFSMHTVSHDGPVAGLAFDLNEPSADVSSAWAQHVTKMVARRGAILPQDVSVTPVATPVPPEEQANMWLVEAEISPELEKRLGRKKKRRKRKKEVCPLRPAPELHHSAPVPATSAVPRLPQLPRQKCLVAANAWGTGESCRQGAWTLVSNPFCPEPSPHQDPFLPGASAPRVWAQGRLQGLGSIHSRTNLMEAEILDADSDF
Sequence of Protein smoothened (P56726 whole entry): as above

inhibition [1] | inhibition [2] | IC50 [4] | inhibition [5] | inhibition [6] | inhibition [7] | inhibition [8] | inhibition [9] | inhibition [10] | inhibition [11] | inhibition [12] | inhibition [13] | inhibition [14] | inhibition [15] | inhibition [16] | inhibition [17] | inhibition [18] | IC50 [19] | inhibition [20] | Structure (SMILES) | inhibition [3] | other results
Active | Active | 12.4 µM | Active | Active | Active | Active | Active | Active | Active | Active | Active | Active | Active | Active | Active | Active | 13.8 µM | Active | COc1cccc(C(=O)c2c(-c3ccccc3)[nH]c3ccccc3c2=O)c1 | Dose-dependent effect | inhibition [21]: Active; growth inhibition (GI) [22]: Dose-dependent effect; inhibition [23]: Active; inhibition [24]: Active; growth inhibition (GI) [25]: Dose-dependent effect; inhibition [26]: Active; inhibition [27]: Active; inhibition [28]: Active; inhibition [29]: Active; inhibition [30]: Active; inhibition [31]: Active; inhibition [32]: Active
Active | Active | 29.4 µM | Active | Active | Active | Active | Active | Active | Active | Active | Active | Active | Active | Active | Active | Active | 24 µM | Active | O=C(c1ccccc1)c1c(-c2ccccc2)[nH]c2ccc(Br)cc2c1=O | Dose-dependent effect | inhibition [21]: Active; growth inhibition (GI) [22]: Dose-dependent effect; inhibition [23]: Active; inhibition [24]: Active; growth inhibition (GI) [25]: Dose-dependent effect; inhibition [26]: Active; inhibition [27]: Active; inhibition [28]: Active; inhibition [29]: Active; inhibition [30]: Active; inhibition [31]: Active; inhibition [32]: Active
